The values below come from publication PMC4085996 (ChemMedChem, 2014).

The term EC50 denotes the concentration that produces a half-maximal response. For orientation: CC50 means the concentration giving 50% cytotoxicity. A higher CC50 goes with better tolerance by the cells. A word on the log P: it is the decadic logarithm of the partition coefficient of the neutral form, usually between octanol and water. Read a high log P as a more lipophilic compound.

Where “and” joins values, the source holds several entries; their conditions need not be identical. Equal values may be shown once. Read-outs that look alike come from different tables or passages of the source.

Data set [1] deals with HIV-1 RT multidrug-resistant (RTMDR) viral strain. The note with it: read-out: EC50 RTMDR (prior studies); same assays for leads and drugs; cited from earlier work.
Data set [2] deals with HIV-1 NL4-3 (wild-type) virus. The data set is described as follows: microbe, parasite or virus in culture. The class given is cell-based.
The subject of data set [3] is HIV-1 IIIB (wt). Put plainly: HIV-1 infection assay using MT-2 cells. The class given is cell-based. In short, it runs like this: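 MT-2 cells (10^4/well) infected overnight with 100 TCID50 HIV-1 IIIB in RPMI 1640 plus 10% FBS, with or without graded concentrations of test compound. Medium then replaced with compound-free medium. On day 4 post-infection, supernatants mixed with equal volume 5% Triton X-100 and p24 antigen quantified by ELISA. EC50 calculated from percent inhibition of p24 production.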

Data set [4] is described as follows: CytoTox-Glo cytotoxicity assay. Particulars: human, TZM-bl cells. The class given is cell-based. In short, it runs like this:
(§1)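 Run alongside the antiviral assays. TZM-bl cells were cultured for one day with graded concentrations of test compound. Percent viable cells was determined with the CytoTox-Glo kit according to the manufacturer's protocol.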

Data set [5] can be described thus: Microsomal stability assay. The class given is in vitro ADME. The note with it: 1 μM compound, 0.1 mg/mL human liver microsomes, 37 °C. A general note: Liver microsomes are a subcellular fraction often used to study metabolism.
Data set [6] has as its system HIV-1 RTMDR (RT L74V, M41L, V106A, T215Y). The class given is cell-based. The note with it: TZM-bl cells; for Resistance fold change RTMDR: versus NL4-3(wt); for EC50: read-out: EC50 RTMDR.
The test system of data set [7] is HIV-1 NL4-3 K101E mutant. The class given is cell-based. The note with it: TZM-bl cells; for Resistance fold change K101E: versus NL4-3(wt); for EC50: read-out: EC50 K101E.
Data set [8] has as its system HIV-1 NL4-3 E138K mutant. The class given is cell-based. Particulars: TZM-bl cells; for Resistance fold change E138K: versus NL4-3(wt); for EC50: read-out: EC50 E138K.
The test system of data set [9] is TZM-bl cells. Put plainly: CytoTox-Glo cytotoxicity assay. The class given is cell-based. Particulars: one day, average of two independent tests. An outline of the steps:
as §1

Data set [10] in a line: Aqueous solubility measurement. The class given is physicochemical. The note with it: triplicate; for Aqueous solubility pH 2.0: pH 2.0, HPLC method; for Aqueous solubility pH 7.4: pH 7.4, HPLC method.
Data set [11] is described as follows: Log P measurement. The class given is physicochemical. Particulars: measured at pH7.4 by HPLC method, triplicate.
For data set [12], the system named is HIV-1 A17 (K103N and Y181C). The class given is cell-based. Particulars: MT-2 cells; for Resistance fold change A17: versus IIIB (wt); for EC50: read-out: EC50 A17.
Data set [13] has as its system HIV-1 wild-type and resistant viral strains with RTMDR, K101E or E138K mutation. Put plainly: Text summary: antiviral potency over wild-type and resistant strains. The class given is cell-based.
Where [14] appears, read: read-out: EC50 (NL4-3 infection of TZM-bl cells), mean ± SD, at least three independent experiments.
Setting [15] is: read-out: EC50 NL4-3(wt), TZM-bl cells, Table 2.
Setting [16] is: read-out: EC50 IIIB (wt), MT-2 cells.

Regarding `Cc1cc(C#N)cc(C)c1Oc1nc(Nc2ccc(C#N)cc2)nc(N)c1Br` [1a, etravirine], the EC50 in data set [1] was 1 nM.
With `Cc1cc(/C=C/C#N)cc(C)c1Nc1ccnc(Nc2ccc(C#N)cc2)n1` [1b, rilpivirine, reference compound], the EC50 is 0.44 nM in [2] (Human immunodeficiency virus 1, NL43, TZM-bl, read-out: EC50 NL4-3(wt)); 0.49 nM in data set [3] (Human immunodeficiency virus 1, IIIB, MT2, read-out: EC50 IIIB (wt)); 0.49 nM in [1]. For the same compound, half-maximal cytotoxicity in [4] (CC50 at 1 day) was put at 19400 nM. Further, the “HLM t1/2” value in data set [5] was found to be 39.52 min.
Take `N#Cc1ccc(Nc2nc(Oc3c(F)cccc3F)ccc2N)cc1` [6a, N^2-(4′-Cyanophenyl)amino-6-(2”,6”-difluoro)phenoxypyridin-3-amine]: the EC50 in data set [2] (setting [14]) is 6.78 ± 1.18 nM; in data set [2] (setting [15]) it was 6.78 nM; in [6], 3.55 nM; in data set [7], 53 nM; in [8] it was over 29 nM. The “Resistance fold change RTMDR” value in [6] amounted to 0.52. Also, the “Resistance fold change K101E” value in data set [7] turned out to be 7.82. Moreover, in [8], the “Resistance fold change E138K” value amounted to 4.3. The compound also had a CC50 in data set [9] of 19200 nM. Also, the “HLM t1/2” value in [5] is 44.01 min. Further, the “Aqueous solubility pH 2.0” value in data set [10] is given as 8.42 μg/mL. Besides, the “Aqueous solubility pH 7.4” value in data set [10] was found to be 1.58 μg/mL. The “log P” value in [11] is over 5.
Consider `N#C/C=C/c1cc(F)c(Oc2ccc(N)c(Nc3ccc(C#N)cc3)n2)c(F)c1` [6g, (E)-N^2-(4′-Cyanophenyl)amino-6-(4”-cyanovinyl-2”,6”-difluoro)phenoxypyridin-3-amine], for which the EC50 was 0.75 ± 0.18 nM in [2] (setting [14]); 0.75 nM in data set [2] (setting [15]); 34.7 nM in data set [6]; 7.2 nM in data set [7]; 7.71 nM in data set [8]; 1.11 nM in data set [3] (setting [16]). Moreover, in [12], the EC50 was over 500 nM. In data set [6], the “Resistance fold change RTMDR” value came out at 46.3. For the same compound, in [7], the “Resistance fold change K101E” value was 9.6. Besides, in data set [8], the “Resistance fold change E138K” value is given as 10.3. Moreover, in data set [12], the “Resistance fold change A17” value is over 450. In data set [9], this compound gave a CC50 of 11000 nM. Further, the “HLM t1/2” value in data set [5] is 76.46 min. In [10], the “Aqueous solubility pH 2.0” value was determined as 1.27 μg/mL. Besides, the “Aqueous solubility pH 7.4” value in data set [10] turned out to be 0.72 μg/mL. The “log P” value in [11] is recorded as 3.48.
With `N#Cc1ccc(Nc2nc(Oc3c(Br)cc(C#N)cc3Br)ccc2N)cc1` [8a, 6-(4”-Cyano-2”,6”-dibromo)phenoxy-N^2-(4′-cyanophenyl)pyridin-2,3-diamine], the EC50 in [2] (setting [14]) is 0.99 nM and 0.93 nM; in [2] (setting [15]), 0.93 nM; in data set [6] it was 2.47 nM; in [7], 3.09 nM; in [8], 5.44 nM; in data set [3] (setting [16]), 12.4 nM. In addition, in data set [12], the EC50 came to 384 nM. Further, the “Resistance fold change RTMDR” value in data set [6] is on record as 2.6. In [7], the “Resistance fold change K101E” value was 3.3. Besides, the “Resistance fold change E138K” value in data set [8] was 5.8. The “Resistance fold change A17” value in data set [12] came to 30.8. This compound had a CC50 in data set [9] of 13200 nM. Also, the “HLM t1/2” value in [5] was determined as 41.66 min. Moreover, the “Aqueous solubility pH 2.0” value in data set [10] turned out to be 0.79 μg/mL. Also, the “Aqueous solubility pH 7.4” value in [10] amounted to 0.72 μg/mL. Further, the “log P” value in data set [11] came to 3.30.
For `N#C/C=C/c1cc(Br)c(Oc2ccc(N)c(Nc3ccc(C#N)cc3)n2)c(Br)c1` [8b, (E)-N^2-(4′-Cyanophenyl)amino-6-(4”-cyanovinyl-2”,6”-dibromo)phenoxypyridin-3-diamine], the EC50 came out at 0.33 ± 0.09 nM in [2] (setting [14]); 0.33 nM in data set [2] (setting [15]); 0.74 nM in data set [6]; 7.63 nM in data set [7]; 4.11 nM in data set [8]; 3.04 nM in data set [3] (setting [16]). For the same compound, in [12], the EC50 amounted to 200 nM. For the same compound, the “Resistance fold change RTMDR” value in data set [6] is 2.2. Besides, in data set [7], the “Resistance fold change K101E” value came out at 23.1. Also, the “Resistance fold change E138K” value in data set [8] came to 12.4. The “Resistance fold change A17” value in data set [12] turned out to be 65.7. This compound yielded a CC50 in data set [9] of 8220 nM. Moreover, in data set [5], the “HLM t1/2” value is recorded as 21.87 min. Further, in data set [10], the “Aqueous solubility pH 2.0” value came to 0.63 μg/mL. The “Aqueous solubility pH 7.4” value in data set [10] is recorded as 0.62 μg/mL. In data set [11], the “log P” value is reported as 3.55.
With `COc1cc(/C=C/C#N)cc(Br)c1Oc1ccc(N)c(Nc2ccc(C#N)cc2)n1` [8c, (E)-6-(2”-Bromo-4”-cyanovinyl-6”-methoxy)phenoxy-N^2-(4′-cyanophenyl) pyridin-2,3-diamine], the EC50 was 3.25 ± 0.89 nM in [2] (setting [14]); 3.25 nM in [2] (setting [15]); 3.46 nM in data set [6]; 3.9 nM in data set [7]; 6.93 nM in data set [8]; 4.53 nM in data set [3] (setting [16]). For the same compound, the EC50 in data set [12] turned out to be 84.4 nM. The “Resistance fold change RTMDR” value in data set [6] is reported as 1.1. Also, in data set [7], the “Resistance fold change K101E” value worked out at 1.2. In addition, in data set [8], the “Resistance fold change E138K” value came out at 2.1. Also, the “Resistance fold change A17” value in data set [12] worked out at 18.6. The CC50 in [9] was 21000 nM. For the same compound, in data set [5], the “HLM t1/2” value is 54.7 min and 54.71 min. Besides, the “Aqueous solubility pH 2.0” value in data set [10] turned out to be 0.82 μg/mL. For the same compound, the “Aqueous solubility pH 7.4” value in data set [10] is reported as 0.50 μg/mL. The lipophilicity (log P) in [11] was 3.31. Moreover, in data set [13], the “resistance fold change (RFC), range over resistant strains” value is 1.1–2.1.
On to `N#C/C=C/c1cc(Cl)c(Oc2ccc(N)c(Nc3ccc(C#N)cc3)n2)c(Cl)c1` [8d, (E)-N^2-(4′-Cyanophenyl)amino-6-(4”-cyanovinyl-2”,6”-dichloro)phenoxypyridin-3-amine], for which, in data set [2] (setting [14]), the EC50 amounted to 8.14 ± 2.49 nM. Further, in data set [9], the CC50 amounted to 10700 nM. Also, the “HLM t1/2” value in data set [5] is on record as 39.61 min. In data set [10], the “Aqueous solubility pH 2.0” value is reported as 0.81 μg/mL and the “Aqueous solubility pH 7.4” value is reported as 0.70 μg/mL. Further, in [11], the “log P” value is given as over 5.
